Compound activity as filed in PubChem.
bovine MsrA act: activates bovine MsrA enzyme. activation, % at 10.6 µM. purified bovine MsrA, absorbance read-out. AID 602163. hit rate 0.3% among 360,000; in the data active means activation above about 7.5%;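 further: 0% = vehicle and 100% = reference activator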
aDG glyco up: alpha-DG glycosylation activation. AID 624168. activation, % at 10 µM. Pro5-aDG cells, alpha-DG glycosylation AlphaScreen (IIH6); 0% Pro5, 100% B10-LARGE cell signal. hit rate 0.22% among 360,000;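 active means activation of at least 8% versus controls, or a plate z-score of at least 8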;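 further: Pro5 are CHO cells carrying HIG-tagged alpha-DG that lacks glycosylation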
MsrA inhibitor: bovine MsrA inhibition. purified bovine MsrA, absorbance read-out. inhibition, % at 15.5 µM. hit rate 0.75% among 360,000; in the data active means inhibition above about 4.5%;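 further: 0% = vehicle wells with enzyme and 100% = reference inhibitor wells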
UCH37 DUB inh: human UCH37 deubiquitinating enzyme inhibition. AID 588478. hit rate 0.33% among 330,000. purified proteasome/UCH37, Ub-AMC cleavage fluorescence. Q9Y5K5. inhibition, % (concentration not given with the values);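 active means mean inhibition over replicate wells above about 20%, limit read from the data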;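 further: 0% = compound-free wells with enzyme and 100% = wells lacking proteasome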
Target sequence (Q9Y5K5 whole entry, looked up): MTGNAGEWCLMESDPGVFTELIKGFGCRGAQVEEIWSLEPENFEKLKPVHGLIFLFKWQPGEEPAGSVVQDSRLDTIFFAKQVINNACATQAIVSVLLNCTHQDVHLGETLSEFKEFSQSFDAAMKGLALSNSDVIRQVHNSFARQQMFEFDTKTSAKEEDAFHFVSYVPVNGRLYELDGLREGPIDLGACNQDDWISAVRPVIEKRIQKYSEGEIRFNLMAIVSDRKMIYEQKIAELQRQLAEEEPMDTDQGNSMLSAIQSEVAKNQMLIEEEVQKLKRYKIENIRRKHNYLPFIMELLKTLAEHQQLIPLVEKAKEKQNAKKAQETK
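Material: Human UCH37 enzyme supplied as purified proteasome complex | Schedule: 30 min preincubation with enzyme, 25 min cleavage at room temperature | Detection: AMC fluorescence 355/460 nm | Measure: % inhibition of Ub-AMC cleavage fluorescence | Controls: Wells without proteasome as full block, compound-free enzyme plus substrate as uninhibited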
N-glyco inh: blocks N-linked glycosylation in D54 reporter cells; AID 588692; D54 ERlucT glycosylation luciferase reporter, 24 h; percent of 100 nM tunicamycin response; hit rate 0.23% among 360,000; reporter increase, % at 12.5 µM;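 active means mean luciferase reporter signal, scaled so untreated is 0 and the glycosylation-blocking control 100, at or above a set limit in every replicate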;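 further: luciferase carries N-glycosylation sites so blocking glycosylation raises the light; 0% = median of neutral control wells and 100% = median of 100 nM tunicamycin wells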
Vif imaging: HIV Vif inhibition | HEK293T cells, Vif self-association by quenched fluorescence, imaging, 24 h | inhibition, % at 7.49 µM | hit rate 0.35% among 340,000; in the data active means inhibition above about 50%, passing the limit was not always enough
UCH37 confirm: confirmation of human UCH37 deubiquitinating enzyme inhibitors; shares compounds with UCH37 DUB inh; Proteasome-bound UCH37, Ub-AMC cleavage fluorescence; inhibition, % at 20 µM; hit rate 27% among 480;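 active means average inhibition over replicates above about 50%, so the earlier screening hit is confirmed, limit read from the data; inactive means the rest, counted as false positives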;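 further: based on cleavage rate fitted by regression over a 30 min kinetic read; 0% = proteasome plus Ub-AMC and 100% = Ub-AMC without proteasome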
Starred values were filed as active, the others as inactive. Rows were chosen to be rich in hits. Some 1.9% of all compounds tested hit in one or more screens of this group.

COc1ccccc1C=NNS(=O)(=O)c1ccccc1 was read as UCH37 DUB inh -2.
CC(=NNS(=O)(=O)c1ccc(C)cc1)c1ccc2c(c1)OCO2 was read as UCH37 DUB inh 6.
For Cc1cc(-n2c(C)cc(C(=O)CSc3ccccn3)c2C)no1 the results were bovine MsrA act -3, aDG glyco up 0, MsrA inhibitor 2, UCH37 DUB inh 0, N-glyco inh -4 and Vif imaging 5.
`CSc1sc(C#N)c2c1C(=NO)CCC2` gave UCH37 DUB inh 5.
Screening C#CCOCCOCCOCCNc1nc(N2CCN(C(=O)Cn3cc(CCO)nn3)CC2)nc(N2CCN(C(=O)[C@H]([C@@H](C)O)n3cc(CCCCN)nn3)CC2)n1 returned bovine MsrA act 1, aDG glyco up 0, MsrA inhibitor 0, UCH37 DUB inh 38*, N-glyco inh 0, Vif imaging -3 and UCH37 confirm 19.
COCCCNC1=C(Cl)C(=O)c2ccccc2C1=O was read as bovine MsrA act 5, aDG glyco up 3, MsrA inhibitor -1, UCH37 DUB inh 13, N-glyco inh -1 and Vif imaging 7.
`COc1ccc(NC(=O)/C=C/c2c(Cl)nc3ccccn23)cc1` gave bovine MsrA act -4, aDG glyco up 1, MsrA inhibitor 2, UCH37 DUB inh 37*, N-glyco inh 1, Vif imaging 2 and UCH37 confirm 9.
`CCCCCc1ccc(-c2cn(Cc3ccc(C)cc3)nn2)cc1` gave bovine MsrA act 0, aDG glyco up 0, MsrA inhibitor 0, UCH37 DUB inh 35*, N-glyco inh -2, Vif imaging -6 and UCH37 confirm 2.
CCOC(=O)c1c2c(n(C)c1C)C(=O)C(=O)c1ccc(Br)cc1-2 was read as bovine MsrA act 2, aDG glyco up -1, MsrA inhibitor 0, UCH37 DUB inh 56*, N-glyco inh -21, Vif imaging 16 and UCH37 confirm 70*.
Screening Cn1c(SC(C(=O)Nc2ccc(F)cc2)c2ccccc2)nc2ccccc21 (stereo unspecified) returned bovine MsrA act -4, aDG glyco up 0, MsrA inhibitor -1, UCH37 DUB inh 45*, N-glyco inh -5, Vif imaging -3 and UCH37 confirm -5.
Cc1cc(C)c(C=NNC(=O)c2nnn(-c3nonc3N)c2CN2CCC(C)CC2)c(C)c1 was read as UCH37 DUB inh 6.
Cc1ccc(S(=O)(=O)N(C)N=C2C(=O)N(CC(=O)O)c3ccccc32)cc1 was read as UCH37 DUB inh 4.
O=C1C=C(Nc2ccc(F)cc2)c2ccccc2C1=O was read as bovine MsrA act 3, aDG glyco up 8.9*, MsrA inhibitor 0, UCH37 DUB inh 57*, N-glyco inh -11, Vif imaging 5 and UCH37 confirm 18.
CC1=C(C(=O)OCc2ccccc2)C(c2ccccc2Cl)NC(=O)N1CCCC(=O)O (stereo unspecified) was read as bovine MsrA act 1, aDG glyco up 0, MsrA inhibitor -1, UCH37 DUB inh 41*, N-glyco inh 2, Vif imaging 12 and UCH37 confirm 9.
O=C1OC(c2ccc3ccccc3c2O)(c2ccc3ccccc3c2O)c2ccccc21 was read as bovine MsrA act 0, aDG glyco up 0, MsrA inhibitor 0, UCH37 DUB inh 26*, N-glyco inh -3, Vif imaging 11 and UCH37 confirm -36.
Screening CCOC(=O)N1CCN(C2=C(NS(=O)(=O)c3ccc(NC(C)=O)cc3)C(=O)c3ccccc3C2=O)CC1 returned bovine MsrA act -4, aDG glyco up 0, MsrA inhibitor 0, UCH37 DUB inh 30*, N-glyco inh 1, Vif imaging -3 and UCH37 confirm 15.
Screening CCOc1ccc(C2/C(=C(\O)c3cccc(OC)c3)C(=O)C(=O)N2c2cc(C)on2)cc1OC (stereo unspecified) returned bovine MsrA act 0, aDG glyco up 0, MsrA inhibitor 1, UCH37 DUB inh 49*, N-glyco inh 0, Vif imaging -1 and UCH37 confirm 26.
Screening CC(=O)N(N=C1Sc2ccccc2C1=O)c1ccccc1C returned UCH37 DUB inh 83* and UCH37 confirm 62*.
O=C(Cn1nnc2ccccc21)NN=Cc1cccs1 was read as UCH37 DUB inh 3.
